An excerpt weighted towards active compounds, which were near 2.6% of everything screened.
UCH37 DUB inh: inhibitors of human UCH37 deubiquitinase, primary screen, biochemical, Ub-AMC cleavage, fluorescence; hit rate 0.33% among 330,000; inhibition, % (concentration not given with the values); AID 588478, 2011; purified proteasome/UCH37;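 active = mean inhibition over replicate wells above about 20%, limit read from the data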;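 note: 0% = compound-free wells with enzyme and 100% = wells lacking proteasome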
Target sequence (Q9Y5K5 whole entry, looked up): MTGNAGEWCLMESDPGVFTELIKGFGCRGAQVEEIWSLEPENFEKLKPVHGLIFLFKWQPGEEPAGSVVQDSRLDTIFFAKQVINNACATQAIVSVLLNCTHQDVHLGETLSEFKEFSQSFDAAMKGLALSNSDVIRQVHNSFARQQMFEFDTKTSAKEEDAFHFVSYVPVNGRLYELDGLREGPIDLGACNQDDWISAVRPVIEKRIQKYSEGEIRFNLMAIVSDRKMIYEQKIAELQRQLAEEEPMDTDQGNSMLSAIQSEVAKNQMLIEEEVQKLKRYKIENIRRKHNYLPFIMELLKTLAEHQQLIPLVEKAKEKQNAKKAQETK
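Material: human UCH37 enzyme supplied as purified proteasome complex. Measure: % inhibition of Ub-AMC cleavage fluorescence. Medium: pH 7.4 Tris-HCl (50 mM) with ovalbumin, ATP-MgCl2, DTT. Times: 30 min preincubation with enzyme, 25 min cleavage at room temperature. Detection: AMC fluorescence intensity at 355/460 nm.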
NSD2 inh: NSD2 histone methyltransferase inhibitors, primary screen, biochemical, AlphaScreen, single concentration, set 2. Histone-lysine N-methyltransferase NSD2 (Homo sapiens), O96028. NSD2 peptide methylation, 120 min. inhibition, % at 12.5 µM. hit rate 0.54% among 310,000; in the data active = inhibition above about 50%
CASP6 VEID inh: human caspase-6 inhibitors, primary screen, biochemical, VEID-R110 fluorescence, single point, set 2 | P55212 | purified caspase-6, Z-VEID-R110 cleavage fluorescence | inhibition, % at 12.5 µM | hit rate 0.53% among 350,000 | AID 686996, 2013;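 active = mean inhibition across replicates at least about 35%, with every replicate also reaching that limit, limit read from the data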;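 note: 0% = median of neutral control wells and 100% = no fluorescence left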
Target sequence (P55212 24-179 limits assumed): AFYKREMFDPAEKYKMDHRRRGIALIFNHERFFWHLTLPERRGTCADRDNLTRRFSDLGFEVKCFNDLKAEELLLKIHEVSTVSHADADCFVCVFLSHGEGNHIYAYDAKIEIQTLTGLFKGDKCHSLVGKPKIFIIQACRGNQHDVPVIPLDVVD
Target sequence (P55212 194-293 limits assumed): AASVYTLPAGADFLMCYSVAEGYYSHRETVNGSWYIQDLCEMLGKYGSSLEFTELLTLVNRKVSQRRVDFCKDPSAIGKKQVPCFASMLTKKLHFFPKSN
SIRT5 block: SIRT5 desuccinylase inhibitors, primary screen, biochemical, fluorescence imaging, single point, set 5. inhibition, % at 15 µM. NAD-dependent protein deacylase sirtuin-5, mitochondrial (Homo sapiens), Q9NXA8. Purified SirT5, succinyl-peptide AMC, trypsin-coupled fluorescence. hit rate 1.1% among 330,000. AID 652115, 2013; in the data active = inhibition above about 15%
FGF22 binding: binders of human FGF22 protein, primary screen, FGF22 synaptogenesis inhibitor project, biophysical, thermal shift, single point | Fibroblast growth factor 22 (Homo sapiens), Q9HCT0 | recombinant FGF22 thermal shift, SYPRO orange fluorescence; percent of sucrose octasulfate shift, DMSO zero | activity (Tm shift, normalised), % at 9.99 µM | hit rate 1.5% among 340,000;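 active = mean Tm shift, scaled 0 neutral to 100 positive control, at about 1.3% or above, every replicate too, limit read from the data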
* marks the source's active call; other numbers are inactive results; / = no result shown.

SMILES	UCH37 DUB inh	NSD2 inh	CASP6 VEID inh	SIRT5 block	FGF22 binding
CCCC(C)C(=O)Nc1nc(C)c(-c2csc(Nc3ccc(Cl)cc3)n2)s1 (stereo not drawn)	-3	/	0	31*	0
CCN(c1ccccc1)S(=O)(=O)c1ccc(OC)c(NC(=O)CN2C(=O)NC(C)(C)C2=O)c1	4	0	1	1	0
CCc1nc2ccccc2c(C(=O)OCC(=O)Nc2ccc(NC(C)=O)cc2)c1C	7	-2	1	2	0
Cc1cccc(OCC(=O)NC(C)C(=O)NN=Cc2c(OCc3ccccc3)ccc3ccccc23)c1 (stereo not drawn)	-3	/	/	/	/
N#C[C@H]1[C@H](c2ccccc2-c2ccccc2F)[C@@H](CO)N1C(=O)C1CCOCC1	/	/	-2	/	0
O=C(O)C1C=CC(C(=O)O)c2ccccc21 (stereo not drawn)	/	1	-1	/	44*
O=C(O)c1c(-c2ccccc2)c(-c2ccccc2)nc2ccccc12	2	-6	5	1	43*
Cc1nn(CC(=O)NC2CCS(=O)(=O)C2)c(C)c1S(=O)(=O)N(C)C (stereo not drawn)	-2	1	1	0	0
C[C@@H]1CN([C@H](C)CO)C(=O)Cc2cc(NC(=O)Nc3cccc4ccccc34)ccc2O[C@H]1CN(C)Cc1ccc2c(c1)OCO2	/	/	4	17*	0
C[C@@H]1CCCCO[C@@H](CN(C)Cc2ccc(C(F)(F)F)cc2)[C@@H](C)CN([C@H](C)CO)C(=O)c2cc(NS(C)(=O)=O)ccc2O1	/	/	/	/	0
COc1cc2c3c(c1OC)-c1cc4c(cc1CC3(C#N)N(C(=O)c1ccccc1)CC2)OCO4 (stereo not drawn)	/	0	2	/	43*
O=c1oc(Nc2ccccc2Cl)nc2ccccc12	1	-4	0	-2	0
CCCNC(=O)C[C@H]1CC[C@H]2[C@@H](COC[C@H](O)CN2C(=O)c2ccccn2)O1	/	/	1	-1	0
Cc1ccc[n+](-c2[nH]c(=O)sc2/C=N/NC(=O)c2ccccc2[O-])c1	/	-1	35*	4	0
C[C@H]1CN([C@@H](C)CO)C(=O)CCCn2nncc2CO[C@H]1CN(C)Cc1cccnc1	/	/	-3	-1	0
Cc1ccc(CNC(=O)C2CCCN(c3nc(C)cc(C)n3)C2)cc1 (stereo not drawn)	0	1	-1	-2	43*
Cc1cccc(NC(=NS(=O)(=O)c2ccccc2)C(F)(F)F)c1	1	/	/	/	/
Cc1ccc(-c2nn(-c3ccccc3)cc2/C=C2\SC(=S)N(CC(=O)O)C2=O)cc1	21*	/	31	6	/
Cc1cc(Cl)ccc1NC(=O)COC(=O)c1nc2nccc(C)n2n1	1	-9	0	-6	43*
Cc1ccc(S(=O)(=O)Nc2cccc3c2O[C@@H](CN(C)S(=O)(=O)c2ccccc2)[C@H](C)CN([C@@H](C)CO)C3=O)cc1	/	/	3	-2	0
Cc1noc(C)c1NC(=O)Nc1ccc2c(c1)C(=O)N([C@H](C)CO)C[C@@H](C)[C@@H](CN(C)S(=O)(=O)c1c(C)noc1C)O2	/	/	1	-4	0
COCCCC1CCN(C(=O)C2CCC(=O)N(CCCc3ccccc3)C2)CC1 (stereo not drawn)	/	0	2	/	43*
O=C(C[C@H]1C=C[C@@H](NS(=O)(=O)c2ccccc2)[C@H](CO)O1)N1CCc2ccccc2C1	/	/	-3	0	0
O=C(O)CCN(Cc1ccccc1)S(=O)(=O)c1ccc(Cl)cc1F	4	-1	1	0	44*
COCC(=O)N1C[C@H]2[C@@H](c3ccccc31)[C@H](CO)N2Cc1ccccc1	/	/	-3	0	0
SMILES	UCH37 DUB inh	NSD2 inh	CASP6 VEID inh	SIRT5 block	FGF22 binding
CCCCNC(=S)N(C)N=Cc1ccccc1C(=O)O	8	/	/	/	/
CC=Cc1ccc2n(c1=O)C[C@H]1[C@H](CO)[C@@H](C(=O)Nc3ccc(-c4ccccc4)cc3)N(CCC)[C@@H]21 (mixture of isomers)	/	/	-3	0	0
CCCn1c(SCCN2CCOCC2)nc2c1c(=O)n(C)c(=O)n2C	1	1	2	-1	0
COCC#Cc1ccc2c(c1)O[C@@H](CN(C)Cc1ccncc1)[C@H](C)CN([C@@H](C)CO)S2(=O)=O	/	/	1	-4	0
Cc1cccc(NS(=O)(=O)c2cc(C(=O)NCCC3=CCCCC3)ccc2Cl)c1	21*	2	/	-1	0
Cn1c(Cc2ccccc2)nnc1SCc1cc(=O)n2ccsc2n1	-1	2	5	2	0
CN(C)CCCCCCNC(=O)[C@@H]1C[C@@H]2C(=O)NCC(=O)N2[C@@H]1c1cccc(OCCO)c1	/	/	1	18*	0
O=C(/C=C/c1ccco1)NC(=S)Nc1ccccc1O	6	24	51*	4	0
CO[C@H]1CN(C)C(=O)c2cc(NC(=O)c3nc4ccccc4s3)ccc2OC[C@H](C)N(Cc2cncnc2)C[C@@H]1C	/	/	/	15*	0
O=C(COC(=O)c1ccc([N+](=O)[O-])o1)Nc1ncc(Cl)cc1Cl	/	19	61*	-3	1
C=C(C)C(=O)Nc1cccc(C2=NOC3(C2)C[C@@H](C(N)=O)N(C(=O)/C(C)=C/C)C3)c1 (stereo partly drawn)	0	/	63*	2	0
Cc1cc(/C=C2/NC(=O)NC2=O)c(C)n1-c1ccc(N2CCOCC2)cc1	10	10	-3	0	43*
Cc1ccc(S(=O)(=O)N(C)C[C@H]2Oc3c(NC(=O)Nc4ccc5c(c4)OCO5)cccc3C(=O)N([C@@H](C)CO)C[C@@H]2C)cc1	/	/	-2	5	1
COc1ccc(N2CCN(C(c3cccs3)C(C)NC(=O)c3ccc4c(c3)OCO4)CC2)cc1 (stereo not drawn)	5	/	-1	-6	43*
CNS(=O)(=O)c1cc(C(=O)O)ccc1OC	-1	-1	1	-2	43*
Oc1ccc(/C=N/Nc2cc(N3CCCC3)nc(N3CCCC3)n2)cc1O	/	110*	17	-1	1
Cc1cccc(C)c1NS(=O)(=O)c1ccc(OCCNS(C)(=O)=O)cc1	1	-1	1	-1	43*
COc1ccc(NC(=S)NCc2ccc3c(c2)OCO3)cc1	5	0	-3	-4	43*
CN1/C(=C\C(=O)COC(=O)c2nccnc2N)C(C)(C)c2ccccc21	4	1	2	4	0
Fc1ccccc1C=NNc1ncnc2nc[nH]c12	12	/	/	/	/
O=C(CN1CCC(c2nc3ccccc3s2)CC1)N1CCCCC1	0	1	-4	38*	42
CCCCCC(=O)Nc1cccc(C2=NOC3(C2)C[C@H](C(N)=O)N(C(=O)c2ccccc2)C3)c1 (stereo partly drawn)	1	/	/	/	/
C[C@]12CC[C@H](OC(=O)CCC(=O)O)CC1=CCC1C2CC[C@@]2(C)C1CC[C@@H]2N (stereo partly drawn)	6	0	2	/	43*

Source: PubChem BioAssay
